Laboratory results published in ChEMBL document CHEMBL4513216, “Probing the Open Global Health Chemical Diversity Library for Multistage-Active Starting Points for Next-Generation Antimalarials” (ACS Infect Dis, 2020).

Assay: Toxicity liver stage against HepG2, at 10uM
Format: cell-based
Set-up: test concentration 10 uM, cell line HepG2-A16-CD81EGFP
Settings: human, HepG2-A16-CD81EGFP cells; read-out: INHIBITION
Summary of the method: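 Uninfected HepG2-A16-CD81EGFP cells, 3 × 10^3 per well, 1536-well, plated on prespotted compound at 10 μM final, parasite-free screening media added to match infected plates; puromycin 10 μM positive, DMSO 0.5% negative; run in parallel with 48 h PbLuc assay at 37 °C, 5% CO2; viability by CellTiter-Glo luminescence, normalized to controls.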

Structure (SMILES) | cytotoxicity at 10 µM
COc1cc(CN2CCC(COCc3ccccc3)CC2)cc(OC)c1 | -3.38%
O=C(CN1CCOCC1)Nc1ccc(C(F)(F)F)cc1Cl | 4.72%
Cc1nc(C#N)c(N2CCC(c3nc(-c4ccc(F)cc4)no3)CC2)o1 | 3.86%
Cc1c(C(=O)O)cnn1-c1ccc(-c2nc(C3CC3)no2)cn1 | 0.88%
Cc1c(C(=O)N2CCN(c3ccccn3)CC2)n(C)c2ccc(Cl)cc12 | 3.95%
CN(c1ccccc1C(=O)O)S(=O)(=O)c1cccc2cccnc12 | -0.996%
Cc1nn(C)c2c(NCc3ccccn3)nc(C(C)C)nc12 | -3.23%
CCNS(=O)(=O)c1ccc2c(c1)c(=O)n(CC)c(=O)n2CC | 10.4%
CO[C@@H]1CC[C@@H](NS(=O)(=O)c2cn(C)nc2C)[C@H]1O | -3.11%
CCCC(=O)Nc1cccc([C@H]2C[C@@H](NC(C)=O)CCO2)c1 | 5.09%
COc1ccccc1C1CCCN1CC(=O)N1CCC(C(N)=O)CC1 (stereo not given) | -24.8%
Cc1nccn1CC(=O)N1CC(Cc2nccc3ccn(C)c23)C1 | -23.4%
CC(=O)N1CCN([C@@H]2CC[C@@H](NC(=O)c3cc(C)cs3)[C@H]2O)CC1 | 6.02%
Cn1cc(C(=O)N2CCCC(c3cnccn3)C2)cn1 (stereo not given) | -10.5%
O=S(=O)(c1ccc(F)cc1)N1CCCC1c1cc[nH]n1 (stereo not given) | -5.94%
COCCC(=O)N1CCCC1c1nccnc1Nc1ncccn1 (stereo not given) | -14.8%
CN(C)CCN(C)C(=O)NC1CCC(Oc2ccccc2C#N)CC1 (stereo not given) | -21.8%
COc1ccc(-c2nc(CCNc3nnc(C)c(C)c3C#N)co2)cc1 | -17.2%
CN1CCOC(CNCc2nc(-c3cccnc3)no2)C1 (stereo not given) | -5.3%
O=C(NCC(O)c1ccsc1)c1sccc1OC(F)F (stereo not given) | -16%
CC(C)c1nnc2n1CCN(Cc1cc(Cl)c3c(c1)OCO3)C2 | 0.0723%
Cn1nc2c(c1NC(=O)c1cccs1)CCC2 | 6.16%

Structure (SMILES) | cytotoxicity at 10 µM
Cc1cc(F)c2c(c1)CCCN2S(=O)(=O)c1ncn(C)c1Cl | 1.99%
Cc1nc(CN2CCOC(c3ccc(Cl)cc3)C2)oc1C (stereo not given) | -10.1%
NC(=O)c1cnn2c1NCC(CNC1(c3ccccc3)CCC1)C2 (stereo not given) | -8.84%
CSc1ccc(NC(=O)Cn2cc(NC(C)=O)cn2)cc1 | 0.753%
O=S(=O)(CC1CCCCO1)Nc1cnn(Cc2ccccc2)c1 (stereo not given) | 4.34%
CN(C)S(=O)(=O)CCCN1CCc2c(ncn2C2CC2)C1 | -10.5%
Cc1cc(CN(Cc2ccccc2)C2CC2)on1 | 0.174%
COCC(=O)Nc1cc(S(=O)(=O)C(F)(F)F)ccc1OC | 17.3%
Cn1cc(C#N)cc1C(=O)Nc1ccc(CN2CCOCC2)cn1 | -6.68%
CC(C)(CNC(=O)C1CCCCN1S(C)(=O)=O)N1CCOCC1 (stereo not given) | -7.15%
Cc1cc(S(=O)(=O)N2CCCc3cc(F)c(F)cc32)sc1C(=O)O | -11.9%
CC(C)NC(=O)CS(=O)(=O)Cc1coc(-c2ccc(F)cc2)n1 | -6.6%
CCc1nc(CN2CCCC(N(C)CCn3cccn3)C2)no1 (stereo not given) | -11.5%
CC(CN1CCCC1=O)NC(=O)c1ccc(C(F)(F)F)[nH]c1=O (stereo not given) | -4.48%
COC(C)(C)CNC(=O)N1CCC(n2ccc(C(F)(F)F)n2)CC1 | -2.41%
CC(C)COCCCNC(=O)c1cccnc1N1CCOCC1 | -5.12%
CC(C)(C)c1csc(C2CCCCN2C(=O)CCn2cncn2)n1 (stereo not given) | -4.34%
C[S+]([O-])c1ccc(NC(=O)Cc2cccnc2)cc1F (stereo not given) | -4.26%
O=C(c1nc(=O)[nH][nH]1)N1CCCN(CC2CCCCC2)CC1 | -12.9%
Cc1nc(C2CCCN2C(=O)CN(C)Cc2ccccc2)no1 (stereo not given) | -0.803%
Cc1cnn(C2CN(CC(=O)N(C)Cc3ccc(C)o3)C2)c1 | -15.9%
Fc1cccc(Cl)c1CN1CCn2c(nnc2C2CC2)C1 | 8.7%

Structure (SMILES) | cytotoxicity at 10 µM
CC(=O)N(Cc1noc(C)n1)C1CCN(CC2(O)CCCCC2)C1 (stereo not given) | 5.69%
CN(CC(C)(C)C)S(=O)(=O)c1ccc(C(F)(F)F)nc1 | 3.24%
Cc1cc2n(n1)CC(CNCc1cnn(C)c1)CN2 (stereo not given) | 5.25%
CCOCC1CN(S(=O)(=O)c2ccccc2)Cc2nccn2C1 (stereo not given) | -112%
CC(=O)NCC(=O)N1CCN(C)c2ncccc2C1 | -113%
c1cc(-c2n[nH]cc2-c2ccnc(N3CCCC3)n2)ccn1 | -0.779%
COC(=O)c1ccc2ccn(CC3CCCN(C)C3)c(=O)c2c1 (stereo not given) | -16.1%
CC(C)CN1C(=O)CC[C@H]2CN(C(=O)Cn3ccc(=O)cc3)CC[C@H]21 | 0.582%
CCC[C@H]1CN(c2cncc(C(=O)N(C)C)n2)C[C@@H]1N(C)C | -7.83%
CCN1CCN(C(=O)c2cc(C(F)(F)F)n[nH]2)[C@H]2CS(=O)(=O)C[C@H]21 | -3.77%
Cc1cc2nc(C(C)C)cc(NCCc3ccncc3)n2n1 | -1.18%
CC(c1ccon1)N(C)C(=O)C1CCN(C(=O)C2CC2)CC1 (stereo not given) | -2.71%
CC(C)N1CCC(CC(=O)NC(C(=O)O)c2ccc(F)cc2)CC1 (stereo not given) | 0.0453%
COc1cccc(-c2n[nH]cc2-c2nc(CN3CCCC3)no2)c1 | -23.2%
COc1cc(C2CC(=O)Nc3c2nc2n3CCCC2)cc2c1OCO2 (stereo not given) | -6.67%
COC1CCN(C(=O)Cn2ncc(N3CCCCC3)cc2=O)C1 (stereo not given) | -2.69%
CCN1CCC(N2CCN(c3cc(-c4nc(C)no4)ccn3)CC2)CC1 | -3.79%
CCC(NC1CCN(S(C)(=O)=O)CC1)c1cccs1 (stereo not given) | 0.125%
CN(C)CCO[C@H]1C[C@@H](O)C12CCN(c1cnccn1)CC2 | 3.79%
CN1CCC(N2CC[C@@H]3[C@@H](CCC(=O)N3CCC3=CCCCC3)C2)CC1 | -6.53%
Cc1cc(-c2nc(-c3c(C)ncc4c3CCNC4)no2)nc(C)n1 | 4.43%
Cc1nnc(CCNC(=O)C(c2ccc(F)cc2)N(C)C)[nH]1 (stereo not given) | -5.96%

Structure (SMILES) | cytotoxicity at 10 µM
NCC1CN(C(=O)Cn2ncc(N3CCCCC3)cc2=O)CCO1 (stereo not given) | -8.27%
CCN(C)C(=O)c1ccc(N(C)Cc2cc(-c3cccnc3)no2)nc1 | -7.21%
CCCc1nc(C)c(CN2CC3(CCOC3)CCC2=O)s1 (stereo not given) | -10.5%
Cn1cc(C2=CCN(CCC(=O)NCc3ccc(Cl)cc3)CC2)cn1 | -1.77%
CN(C)CCNC(=O)c1cc2n(n1)CCN(C(=O)c1ccco1)C2 | 2.52%
Cc1nc(CN)cc(NCc2ccccc2-n2cncn2)n1 | 1.88%
O=S1(=O)C[C@@H]2[C@H](C1)N(Cc1cc(F)cc(F)c1)CCN2CCO | -2.61%
CCc1oc(C(=O)N[C@@H]2c3ccccc3C[C@@H]2O)cc1CN1CCCC1 | -5.65%
Cc1nc(CN2CCC(NS(C)(=O)=O)CC2)co1 | -12.4%
CCC[C@@H]1CN(Cc2cnc(-c3cccs3)nc2)C[C@H]1C(=O)O | -22.9%
CC(C1CCN(Cc2ccc(OC(F)F)cc2)CC1)N1CCOCC1 (stereo not given) | -2.38%
COc1cc(NC2CCS(=O)(=O)C2)ncn1 (stereo not given) | 7.53%
CSCCCN1CCn2nc(CNC(C)=O)cc2C1 | -13.6%
N#Cc1c(SCCN2CCOCC2)sc2c(O)cc(O)nc12 | -7.5%
CCn1cc(-c2cc(C(F)F)n3nc(CCC(=O)O)nc3n2)cn1 | -2.78%
Cc1cncc(C2CCCN(C(=O)c3ccc(C)[nH]c3=O)C2)n1 (stereo not given) | 5.37%
OCCn1cc(CN2CCN(CCOc3cccc(F)c3)CC2)cn1 | -10.9%
Cc1nnc2n1CCN(Cc1ccc3c(c1)OCCO3)C2 | -8.95%
Cc1nc(C(=O)N2CCCC(c3cc(C(F)(F)F)[nH]n3)C2)c[nH]1 (stereo not given) | -0.945%
Cc1ccc(C(=O)NS(=O)(=O)c2ccccc2F)c(=O)[nH]1 | -5.53%
CC(C)c1nnc(CN2CCCC(c3cc(C(N)=O)[nH]n3)C2)o1 (stereo not given) | -29.7%
CC(C)c1nc2c(n1C)CCN(Cc1cccc(C(N)=O)c1)C2 | -7.39%

Structure (SMILES) | cytotoxicity at 10 µM
CC1CN(Cc2noc(C3CC3)n2)CCN1Cc1noc(C2CC2)n1 (stereo not given) | -5.5%
Cc1cccc(OCCC(=O)N2CCN(CC(=O)NC3CC3)CC2)c1C | 2.22%
CCOCc1cc(CNC2CCCc3c2cnn3CC)ccc1OC (stereo not given) | -11.3%
CC(=O)c1ccc(OCC(=O)NS(=O)(=O)c2ccc(C)s2)cc1 | -8.9%
OCCn1nccc1C1CCN(Cc2nc(C3CC3)no2)CC1 | -11.7%
Cc1nccc(CNC(=O)N(CCCO)C2CCc3ccccc32)n1 (stereo not given) | -27.3%
CCc1ncc2c(n1)CN(CC(=O)Nc1nncs1)CC2 | 1.74%
CCc1nc(C2CCCN2C(=O)c2ccc3c(c2)COC3)no1 (stereo not given) | -14.4%
COc1ccc(Br)c(C(=O)NC(CC(=O)O)c2cccs2)c1 (stereo not given) | -3.48%
Cc1nc(C)n(CC2CCCN2Cc2nc3ccccc3o2)n1 (stereo not given) | -5.62%
Cc1ncsc1C(=O)NC1CCN(Cc2cccc3c2OCCO3)CC1 | -4.68%
CCCN1CCN(CC(O)c2ccc(OC(F)(F)F)cc2)CC1 (stereo not given) | -20.5%
Cc1ccc(CN(C)CC(=O)NC2(C)CCS(=O)(=O)C2)cc1 (stereo not given) | 5.05%
CC(C)c1nc2c(n1C)CCN(CC(=O)Nc1ccc(Cl)cn1)C2 | 0.241%
Cc1ccsc1CN(Cc1cccnc1)C1CC(C)(C)NC(C)(C)C1 | -10.7%
COC[C@@]12CCO[C@@H]1CCN(Cc1sccc1C)C2 | -109%
CC1CCN(c2cc(CCC3CCCN3)ncn2)CC1 (stereo not given) | -14.6%
Cc1ccc2c(c1)CCC2NCc1c(C)nn(C)c1N1CCOCC1 (stereo not given) | -8.03%
Cn1cc(C(=O)NCc2cncc3c2CCN(c2ccccn2)C3)cn1 | -99.6%
Cc1cnc(N2CCC3(CCN(Cc4csc(C)n4)C3=O)C2)nc1 (stereo not given) | -102%
CC(=O)N1CCCC2(C1)CN(c1nncs1)CCO2 (stereo not given) | -102%
CCN(C(=O)c1ccc2nnc(C3CCN(CCOC)C3)n2c1)C(C)C (stereo not given) | -114%
